Data from article PMC10842602 (Bioorganic & medicinal chemistry, 2023).

Molecular target: T1, WT human SLACK (Homo sapiens, UniProt Q5JUK3)
T1 sequence (Q5JUK3 1-1235 isoform Q5JUK3-3): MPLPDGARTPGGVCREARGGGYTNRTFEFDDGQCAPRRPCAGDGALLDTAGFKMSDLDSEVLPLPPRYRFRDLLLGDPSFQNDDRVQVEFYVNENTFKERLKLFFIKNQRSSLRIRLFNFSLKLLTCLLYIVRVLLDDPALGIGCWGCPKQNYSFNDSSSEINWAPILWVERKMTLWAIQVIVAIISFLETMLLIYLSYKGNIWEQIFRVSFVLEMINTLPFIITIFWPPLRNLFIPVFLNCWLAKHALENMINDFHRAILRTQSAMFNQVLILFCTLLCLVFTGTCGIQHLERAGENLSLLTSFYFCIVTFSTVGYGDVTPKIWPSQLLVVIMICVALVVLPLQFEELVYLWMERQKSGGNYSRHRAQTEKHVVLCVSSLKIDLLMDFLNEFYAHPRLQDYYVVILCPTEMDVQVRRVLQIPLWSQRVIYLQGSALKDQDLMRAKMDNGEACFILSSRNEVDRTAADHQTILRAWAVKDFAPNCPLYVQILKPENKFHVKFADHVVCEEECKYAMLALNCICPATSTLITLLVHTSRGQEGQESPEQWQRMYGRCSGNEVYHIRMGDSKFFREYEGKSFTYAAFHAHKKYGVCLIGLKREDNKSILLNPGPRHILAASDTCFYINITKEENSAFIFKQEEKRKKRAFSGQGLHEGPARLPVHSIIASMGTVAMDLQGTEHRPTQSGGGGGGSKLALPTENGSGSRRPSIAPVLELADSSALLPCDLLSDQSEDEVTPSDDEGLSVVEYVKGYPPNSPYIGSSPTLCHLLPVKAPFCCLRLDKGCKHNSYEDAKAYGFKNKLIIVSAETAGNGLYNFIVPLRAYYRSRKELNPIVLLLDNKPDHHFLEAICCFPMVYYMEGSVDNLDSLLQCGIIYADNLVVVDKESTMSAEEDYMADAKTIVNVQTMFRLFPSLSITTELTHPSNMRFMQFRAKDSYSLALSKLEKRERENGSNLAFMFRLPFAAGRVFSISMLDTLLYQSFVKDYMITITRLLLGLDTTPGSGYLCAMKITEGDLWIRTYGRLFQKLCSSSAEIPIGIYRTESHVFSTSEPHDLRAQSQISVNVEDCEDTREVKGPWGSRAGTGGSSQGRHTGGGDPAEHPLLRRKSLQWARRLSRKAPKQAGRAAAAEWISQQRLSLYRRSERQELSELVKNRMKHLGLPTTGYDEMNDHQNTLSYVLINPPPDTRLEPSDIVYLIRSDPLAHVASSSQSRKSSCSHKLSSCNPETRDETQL
Experiment: Tl+ flux assay in HEK-293 cells stably expressing WT human SLACK
Format: cell-based
Settings: for IC50 / EC50: CRC; for Mode: Tl+ flux, HEK-293 cells expressing WT SLACK
Summary of the method: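 Stably transfected HEK-293 cells expressing wild-type human SLACK; thallium flux read-out. IC50 or EC50 taken from concentration-response curves, and each compound classed as inhibitor, activator or not active. Efficacy is the response amplitude at 30 μM test compound, as a percentage of the maximum response to a reference SLACK inhibitor (for inhibitors) or loxapine (for activators).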

[1] = IC50 for compounds of mode Inh (also cells printed Inactive)

Compound | IC50 / EC50 [1] | Mode | IC50 / EC50 (EC50 for compounds of mode Act) [µM]
CCOc1ccccc1S(=O)(=O)N1CC(c2nc(-c3ccccc3)no2)C1 [Compound 40, 5-(1-((2-Ethoxyphenyl)sulfonyl)azetidin-3-yl)-3-phenyl-1,2,4-oxadiazole] | >10 µM |  | 
CCOc1ccccc1S(=O)(=O)N1CC(c2nc(-c3ccc(C)cc3)no2)C1 [Compound 52, 5-(1-((2-Ethoxyphenyl)sulfonyl)azetidin-3-yl)-3-(p-tolyl)-1,2,4-oxadiazole] | Inactive | Inactive | 
CCCc1ccccc1S(=O)(=O)N1CC(c2nc(-c3ccsc3)no2)C1 [Compound 30] | >10 µM |  | 
CCOc1ccccc1S(=O)(=O)N1CC(c2nc(-c3ccncc3)no2)C1 [Compound 66, 5-(1-((2-Ethoxyphenyl)sulfonyl)azetidin-3-yl)-3-(pyridin-4-yl)-1,2,4-oxadiazole] | Inactive | Inactive | 
CCOc1ccccc1S(=O)(=O)N1CC(c2cn(-c3ccc(F)cc3)nn2)C1 [Compound 95] |  |  | >10
CCOc1ccccc1S(=O)(=O)N1CC(c2nc(-c3ccc(Cl)cc3)no2)C1 [Compound 46, 3-(4-Chlorophenyl)-5-(1-((2-ethoxyphenyl)sulfonyl)azetidin-3-yl)-1,2,4-oxadiazole] | 11 µM |  | 
O=S(=O)(c1ccccc1N1CCCCC1)N1CC(c2nc(-c3ccc(F)cc3)no2)C1 [Compound 118, 3-(4-Fluorophenyl)-5-(1-((2-(piperidin-1-yl)phenyl)sulfonyl)azetidin-3-yl)-1,2,4-oxadiazole] | >10 µM |  | 
CCOc1ccccc1S(=O)(=O)N1CC(c2nc(-c3ccccc3OC)no2)C1 [Compound 53, 5-(1-((2-Ethoxyphenyl)sulfonyl)azetidin-3-yl)-3-(2-methoxyphenyl)-1,2,4-oxadiazole] |  |  | >10
Cc1nnc2c(S(=O)(=O)N3CC(c4nc(-c5ccc(F)cc5)no4)C3)cccn12 [Compound 133] | Inactive | Inactive | 
CCOc1ccccc1C(=O)N1CC(c2nc(-c3ccsc3)no2)C1 [Compound 33] |  |  | >10
CCOc1ccccc1S(=O)(=O)N1CC(c2nc(-c3ccccc3F)no2)C1 [Compound 41, 5-(1-((2-Ethoxyphenyl)sulfonyl)azetidin-3-yl)-3-(2-fluorophenyl)-1,2,4-oxadiazole] | 7.9 µM |  | 
O=S(=O)(c1ccccc1OC1COC1)N1CC(c2nc(-c3ccc(F)cc3)no2)C1 [Compound 115, 3-(4-Fluorophenyl)-5-(1-((2-(oxetan-3-yloxy)phenyl)sulfonyl)azetidin-3-yl)-1,2,4-oxadiazole] |  |  | 2.5
Cc1cccc(S(=O)(=O)N2CC(c3nc(-c4ccsc4)no3)C2)c1 [Compound 21, 3-(Thiophen-3-yl)-5-(1-(m-tolylsulfonyl)azetidin-3-yl)-1,2,4-oxadiazole] |  |  | >10
O=S(=O)(c1cccc(C(F)(F)F)c1)N1CC(c2nc(-c3ccsc3)no2)C1 [Compound 18, 3-(Thiophen-3-yl)-5-(1-((3-(trifluoromethyl)phenyl)sulfonyl)azetidin-3-yl)-1,2,4-oxadiazole] |  |  | 6.2
O=S(=O)(c1ccccc1OCC1CCC1)N1CC(c2nc(-c3ccc(F)cc3)no2)C1 [Compound 110, 5-(1-((2-(Cyclobutylmethoxy)phenyl)sulfonyl)azetidin-3-yl)-3-(4-fluorophenyl)-1,2,4-oxadiazole] | 9.3 µM |  | 
CCOc1ccccc1S(=O)(=O)N1CC(c2nnc(-c3ccc(F)cc3)[nH]2)C1 [Compound 86] |  |  | >10
CCOc1ccccc1CC(=O)N1CC(c2nc(-c3ccsc3)no2)C1 [Compound 34] |  |  | >10

Compound | IC50 / EC50 [1] | Mode | IC50 / EC50 (EC50 for compounds of mode Act) [µM]
CCOc1ccccc1S(=O)(=O)N1CC(c2nc(-c3ccco3)no2)C1 [Compound 63, 5-(1-((2-Ethoxyphenyl)sulfonyl)azetidin-3-yl)-3-(furan-2-yl)-1,2,4-oxadiazole] | >10 µM |  | 
O=S(=O)(c1ccc(F)cc1)N1CC(c2nc(-c3ccsc3)no2)C1 [Compound 13, 5-(1-((4-Fluorophenyl)sulfonyl)azetidin-3-yl)-3-(thiophen-3-yl)-1,2,4-oxadiazole] | Inactive | Inactive | 
Cc1cn2cccc(S(=O)(=O)N3CC(c4nc(-c5ccc(F)cc5)no4)C3)c2n1 [Compound 126] |  |  | >10
CCOc1ccccc1S(=O)(=O)N1CC(c2ncc(-c3ccc(F)cc3)o2)C1 [Compound 97] |  |  | 10
CCOc1ccccc1S(=O)(=O)N1CC(c2cc(-c3ccc(F)cc3)no2)C1 [Compound 92] | Inactive | Inactive | 
CCOc1ccccc1S(=O)(=O)N1CC(c2cc(-c3ccc(F)cc3)on2)C1 [Compound 102] | Inactive | Inactive | 
CCOc1ccccc1S(=O)(=O)C1CN(c2nc(-c3ccc(F)cc3)no2)C1 [Compound 71] | >10 µM |  | 
CCOc1ccccc1S(=O)(=O)N1CC(c2nnc(-c3ccc(F)cc3)o2)C1 [Compound 81] |  |  | >10
CCOc1ccccc1S(=O)(=O)N1CC(c2nc(-c3ccc(F)cn3)no2)C1 [Compound 67, 5-(1-((2-Ethoxyphenyl)sulfonyl)azetidin-3-yl)-3-(5-fluoropyridin-2-yl)-1,2,4-oxadiazole] | Inactive | Inactive | 
O=S(=O)(c1cccn2cnnc12)N1CC(c2nc(-c3ccc(F)cc3)no2)C1 [Compound 132] |  |  | >10
CCOc1ccccc1S(=O)(=O)N1CC(c2nc(-c3nccs3)no2)C1 [Compound 61, 5-(1-((2-Ethoxyphenyl)sulfonyl)azetidin-3-yl)-3-(thiazol-2-yl)-1,2,4-oxadiazole] | Inactive | Inactive | 
CCOc1ccccc1S(=O)(=O)N1CC(c2nc(-c3cccc(C(F)(F)F)c3)no2)C1 [Compound 48, 5-(1-((2-Ethoxyphenyl)sulfonyl)azetidin-3-yl)-3-(3-(trifluoromethyl)phenyl)-1,2,4-oxadiazole] | 11 µM |  | 
O=S(=O)(c1ccccc1OCC1CC1)N1CC(c2nc(-c3ccc(F)cc3)no2)C1 [Compound 114, 5-(1-((2-(Cyclopropylmethoxy)phenyl)sulfonyl)azetidin-3-yl)-3-(4-fluorophenyl)-1,2,4-oxadiazole] | 6.0 µM |  | 
O=S(=O)(c1ccc(Cl)cc1)N1CC(c2nc(-c3ccsc3)no2)C1 [Compound 16, 5-(1-((4-Chlorophenyl)sulfonyl)azetidin-3-yl)-3-(thiophen-3-yl)-1,2,4-oxadiazole] | Inactive | Inactive | 
CCNc1ccccc1S(=O)(=O)N1CC(c2nc(-c3ccsc3)no2)C1 [Compound 29] | Inactive | Inactive | 
CCOc1ccccc1S(=O)(=O)N1CC(c2nc(-c3ncccn3)no2)C1 [Compound 68, 5-(1-((2-Ethoxyphenyl)sulfonyl)azetidin-3-yl)-3-(pyrimidin-2-yl)-1,2,4-oxadiazole] | Inactive | Inactive | 
CCOc1ccccc1S(=O)(=O)N1CC(C)(c2nc(-c3ccc(F)cc3)no2)C1 [Compound 69] |  |  | 4.0
